Tested on: Japanese patients with advanced solid tumors
Assay: Phase 1 study: safety, tolerability, DLT and treatment-emergent adverse events
Assay type: in vivo, human
Procedure, shortened: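 Open-label single-arm dose levels of 80 or 105 mg/m2 IV were given on day 1 of 14-day cycles, with at most 6 patients per level. Adverse events were graded by CTCAE v4.03. DLTs were related events in cycle 1 meeting predefined hematologic or nonhematologic criteria. Tolerability required a cycle 1 DLT rate <33%. Primary G-CSF prophylaxis was barred during DLT evaluation; G-CSF was allowed for treatment-emergent neutropenia and as secondary prophylaxis.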

COc1cccc(OCCCN)c1-c1cc(Nc2cnc(C#N)cn2)n[nH]1 [Prexasertib]
8 (66.7) n (%): TEAE related to study treatment: Thrombocytopenia (Total N = 12, Any grade)
11 (91.7) n (%): TEAE related to study treatment: Neutropenia (Total N = 12, Any grade)
4 (33.3) n (%): TEAE related to study treatment: Neutropenia (Total N = 12, Grade 3)
1 patient: Patients with at least 1 AE that led to dose reduction (105 mg/m^2 group (105 to 80 mg/m^2))
5 (41.7) n (%): TEAE related to study treatment: Any (Total N = 12, Grade 3) | TEAE related to study treatment: Leukopenia (Total N = 12, Grade 3)
12 (100) n (%): TEAE related to study treatment: Any (Total N = 12, Any grade) | TEAE related to study treatment: Leukopenia (Total N = 12, Any grade)
3 patients: Patients with at least 1 AE that led to a dose adjustment (105 mg/m^2 group) | Patients with at least 1 AE that led to a dose delay (105 mg/m^2 group)
0 n (%): TEAE related to study treatment: Lung infection (105 mg/m^2 N = 6, Grade 3 + 4) | TEAE related to study treatment: Lymphocytopenia (105 mg/m^2 N = 6, Grade 3 + 4) | TEAE related to study treatment: Nausea (105 mg/m^2 N = 6, Grade 3 + 4) | TEAE related to study treatment: Pyrexia (105 mg/m^2 N = 6, Grade 3 + 4) | TEAE related to study treatment: Rash (105 mg/m^2 N = 6, Grade 3 + 4) | TEAE related to study treatment: Rash maculopapular (105 mg/m^2 N = 6, Grade 3 + 4) | TEAE related to study treatment: SVE (supraventricular extrasystoles) (105 mg/m^2 N = 6, Grade 3 + 4) | TEAE related to study treatment: Stomatitis (105 mg/m^2 N = 6, Grade 3 + 4) | TEAE related to study treatment: Anemia (105 mg/m^2 N = 6, Grade 4) | TEAE related to study treatment: Atrial fibrillation (105 mg/m^2 N = 6, Grade 4) | TEAE related to study treatment: Constipation (105 mg/m^2 N = 6, Grade 4) | TEAE related to study treatment: ECG QT prolonged (105 mg/m^2 N = 6, Grade 4) | TEAE related to study treatment: Fatigue (105 mg/m^2 N = 6, Grade 4) | TEAE related to study treatment: Febrile neutropenia (105 mg/m^2 N = 6, Grade 4) | TEAE related to study treatment: Headache (105 mg/m^2 N = 6, Grade 4) | TEAE related to study treatment: Hypocalcemia (105 mg/m^2 N = 6, Grade 4) | TEAE related to study treatment: Lung infection (105 mg/m^2 N = 6, Grade 4) | TEAE related to study treatment: Lymphocytopenia (105 mg/m^2 N = 6, Grade 4) | TEAE related to study treatment: Nausea (105 mg/m^2 N = 6, Grade 4) | TEAE related to study treatment: Pyrexia (105 mg/m^2 N = 6, Grade 4) | TEAE related to study treatment: Rash (105 mg/m^2 N = 6, Grade 4) | TEAE related to study treatment: Rash maculopapular (105 mg/m^2 N = 6, Grade 4) | TEAE related to study treatment: SVE (supraventricular extrasystoles) (105 mg/m^2 N = 6, Grade 4) | TEAE related to study treatment: Stomatitis (105 mg/m^2 N = 6, Grade 4) | TEAE related to study treatment: Thrombocytopenia (105 mg/m^2 N = 6, Grade 4) | TEAE related to study treatment: Atrial fibrillation (Total N = 12, Grade 3) | TEAE related to study treatment: Constipation (Total N = 12, Grade 3) | TEAE related to study treatment: ECG QT prolonged (Total N = 12, Grade 3) | TEAE related to study treatment: Fatigue (Total N = 12, Grade 3) | TEAE related to study treatment: Headache (Total N = 12, Grade 3) | TEAE related to study treatment: Hypocalcemia (Total N = 12, Grade 3) | TEAE related to study treatment: Lung infection (Total N = 12, Grade 3) | TEAE related to study treatment: Nausea (Total N = 12, Grade 3)
1 (16.7) n (%): TEAE related to study treatment: Thrombocytopenia (105 mg/m^2 N = 6, Grade 3 + 4) | TEAE related to study treatment: Leukopenia (105 mg/m^2 N = 6, Grade 4)
2 (16.7) n (%): TEAE related to study treatment: ECG QT prolonged (Total N = 12, Any grade) | TEAE related to study treatment: Fatigue (Total N = 12, Any grade) | TEAE related to study treatment: Febrile neutropenia (Total N = 12, Any grade) | TEAE related to study treatment: Lymphocytopenia (Total N = 12, Any grade) | TEAE related to study treatment: Nausea (Total N = 12, Any grade) | TEAE related to study treatment: Pyrexia (Total N = 12, Any grade) | TEAE related to study treatment: Rash maculopapular (Total N = 12, Any grade)
3 (50.0) n (%): TEAE related to study treatment: Any (105 mg/m^2 N = 6, Grade 4) | TEAE related to study treatment: Neutropenia (105 mg/m^2 N = 6, Grade 4)
6 (100) n (%): TEAE related to study treatment: Neutropenia (105 mg/m^2 N = 6, Grade 3 + 4)
3 (25.0) n (%): TEAE related to study treatment: Anemia (Total N = 12, Any grade) | TEAE related to study treatment: Constipation (Total N = 12, Any grade)
1 (8.3) n (%): TEAE related to study treatment: Atrial fibrillation (Total N = 12, Any grade) | TEAE related to study treatment: Headache (Total N = 12, Any grade) | TEAE related to study treatment: Hypocalcemia (Total N = 12, Any grade) | TEAE related to study treatment: Lung infection (Total N = 12, Any grade) | TEAE related to study treatment: Rash (Total N = 12, Any grade) | TEAE related to study treatment: SVE (supraventricular extrasystoles) (Total N = 12, Any grade) | TEAE related to study treatment: Stomatitis (Total N = 12, Any grade) | TEAE related to study treatment: Anemia (Total N = 12, Grade 3) | TEAE related to study treatment: Febrile neutropenia (Total N = 12, Grade 3) | TEAE related to study treatment: Lymphocytopenia (Total N = 12, Grade 3)

— article PMC6247064 (Cancer Science, 2018)
